Drawing on ChEMBL document CHEMBL3877276, “Design, synthesis, and biological evaluation of cyclic-indole derivatives as anti-tumor agents via the inhibition of tubulin polymerization” (Eur J Med Chem, 2017), this text covers IC50 for two compounds.

The first assay is described as follows: Antiproliferative activity against human LoVo cells measured after 48 hrs by MTT assay. Type of assay: functional, cell-based.
Conditions: not given
Compound `COc1cc(C2=CCCCc3c2ccc2[nH]ccc32)cc(OC)c1OC` had an IC50 of 0.52 µM.
In the case of `COc1cc(C2=CCCCc3c2ccc2c3c(C=O)cn2C)cc(OC)c1OC`, the midpoint of inhibition, the IC50, lay at 0.052 µM.

Another assay in a line: Antiproliferative activity against human A549 cells measured after 48 hrs by MTT assay. Type of assay: functional, cell-based. The note with it: A549, 48 h.
For `COc1cc(C2=CCCCc3c2ccc2[nH]ccc32)cc(OC)c1OC`, the IC50 is 0.451 µM.
Compound `COc1cc(C2=CCCCc3c2ccc2c3c(C=O)cn2C)cc(OC)c1OC` registered a 50% inhibitory concentration (IC50) of 0.029 µM.

The next assay in a line: Inhibition of porcine brain tubulin polymerization measured every 60 secs for 90 mins by fluorescence assay. Also noted: species or system Sus scrofa.
Conditions: not given
An outline of the steps: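 Porcine brain tubulin in a fluorescence kit. Reaction mix: 80.0 mM PIPES sesquisodium (pH 6.9), 2.0 mM MgCl2, 0.5 mM EGTA, 1 mM GTP, 10.2% glycerol. Compound added and mix pre-warmed 1 min at 37 °C, then tubulin added to start. Fluorescence (ex 340, em 410 nm) read every 60 s for 90 min. IC50 from area under curve, three independent experiments.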
Take `COc1cc(C2=CCCCc3c2ccc2c3c(C=O)cn2C)cc(OC)c1OC`: the IC50 came to 0.47 µM.

Another assay is described as follows: Antiproliferative activity against human Bel7402 cells measured after 48 hrs by MTT assay. Type of assay: functional, cell-based. The note with it: Bel-7402, 48 h.
The compound `COc1cc(C2=CCCCc3c2ccc2[nH]ccc32)cc(OC)c1OC` showed a half-maximal inhibitory concentration (IC50) of 0.62 µM.
On the same count and under the same terms, under `COc1cc(C2=CCCCc3c2ccc2c3c(C=O)cn2C)cc(OC)c1OC` stands 0.049 µM.

The next assay is described as follows: Antiproliferative activity against human MCF7 cells measured after 48 hrs by MTT assay. Format: functional, cell-based. The note with it: MCF7, 48 h.
Regarding `COc1cc(C2=CCCCc3c2ccc2[nH]ccc32)cc(OC)c1OC`, inhibition was half-maximal at 1.56 µM (IC50). That is a single-digit micromolar value.
The compound `COc1cc(C2=CCCCc3c2ccc2c3c(C=O)cn2C)cc(OC)c1OC` gave an IC50 of 0.059 µM.

A further assay is described as follows: Antiproliferative activity against human PC3 cells measured after 48 hrs by MTT assay. The note with it: PC-3, 48 h. Format: functional, cell-based.
Consider `COc1cc(C2=CCCCc3c2ccc2[nH]ccc32)cc(OC)c1OC`, for which the 50% inhibitory concentration (IC50) stood at 0.98 µM.
Still for that read-out and setting: the value for `COc1cc(C2=CCCCc3c2ccc2c3c(C=O)cn2C)cc(OC)c1OC` was 0.031 µM.

Another assay is described as follows: Antiproliferative activity against human HeLa cells measured after 48 hrs by MTT assay.
Conditions: not given
Type of assay: functional, cell-based.
Consider `COc1cc(C2=CCCCc3c2ccc2[nH]ccc32)cc(OC)c1OC`, for which the IC50 turned out to be 0.79 µM.
Still for that read-out and setting: under `COc1cc(C2=CCCCc3c2ccc2c3c(C=O)cn2C)cc(OC)c1OC` stands 0.041 µM.

A further assay is described as follows: Antiproliferative activity against human A2780 cells measured after 48 hrs by MTT assay. Type of assay: functional, cell-based. Particulars: A2780, 48 h.
Consider `COc1cc(C2=CCCCc3c2ccc2[nH]ccc32)cc(OC)c1OC`, for which 1.01 µM corresponded to half-maximal inhibition (IC50).
The same measure, in the same setting: the value for `COc1cc(C2=CCCCc3c2ccc2c3c(C=O)cn2C)cc(OC)c1OC` was 0.033 µM.
